The test system of data set [1] is Canis familiaris. Nature of the data set: Plasma clearance in Beagle dog at 1 mg/kg, po and 0.5 mg/kg, iv. In kind it is ADME, organism-based, Canis lupus familiaris. The conditions noted are these: in vivo. The essentials:
(§1)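 Single-dose PK at 1.0 mpk po and 0.5 mpk iv. Plasma compound levels measured.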

Data set [2] has as its target Sphingosine 1-phosphate receptor 2 (Homo sapiens, UniProt O95136). Nature of the data set: Displacement of [33P]sphingosine 1 phosphate from human S1P2 receptor expressed in CHO cells. In kind it is cell-based.
Data set [3] relates to Rattus norvegicus. In words: Decrease in peripheral blood lymphocyte counts in femoral artery cannulated Lewis rat at 3 mg/kg, po after 72 hrs. In kind it is functional. The essentials:
(§2)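 Femoral artery cannulated Lewis rats (n = 3) given a single 3 mpk oral dose. PBL counts and plasma compound concentration sampled over time up to 72 h postdose. A repeat 3 mpk po challenge was given to the same animals.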

Data set [4] relates to Rattus norvegicus. Nature of the data set: Decrease in peripheral blood lymphocyte counts in femoral artery cannulated Lewis rat at 3 mg/kg, po after 24 hrs. In kind it is functional. The essentials: as §2
The subject of data set [5] is Rattus norvegicus. Nature of the data set: Decrease in peripheral blood lymphocyte counts in Lewis rat at 1 mg/kg, po after 24 hrs. In kind it is functional. A digest of the protocol: (§3)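 Rat oral dose-titration at 1–30 mpk po. Peripheral blood lymphocyte counts and plasma compound concentrations determined 24 h postdose.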
A short description of data set [6]: Plasma concentration in femoral artery cannulated Lewis rat at 3 mg/kg, po after 56 hrs. It is filed as ADME, organism-based. The arrangement: dose 3 mg/kg, route oral. The essentials:
(§4)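 Femoral artery cannulated Lewis rats (n = 3) got a single 3 mpk oral dose. Compound plasma concentration (nM) was measured serially over time up to 72 h postdose. Peripheral blood lymphocyte counts were taken in parallel at the same time points. The same animals were later given a second 3 mpk oral dose.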

The nature of data set [7]: Plasma concentration in femoral artery cannulated Lewis rat at 3 mg/kg, po after 24 hrs. In kind it is ADME, organism-based. Also on record: dose 3 mg/kg, route oral. A digest of the protocol: as §4
Data set [8] can be described thus: Volume of distribution at steady state in rat at 2 mg/kg, po and 1 mg/kg, iv. It is filed as ADME, organism-based. The conditions noted are these: in vivo, read-out: Vdss.
Data set [9] can be described thus: Cmax in rhesus monkey at 1 mg/kg, po and 0.5 mg/kg, iv. In kind it is ADME, organism-based, Macaca mulatta. The conditions noted are these: in vivo. A digest of the protocol:
as §1

Data set [10] in a line: Plasma concentration in femoral artery cannulated Lewis rat at 3 mg/kg, po after 72 hrs. In kind it is ADME, organism-based. The arrangement: dose 3 mg/kg, route oral. A digest of the protocol:
as §4

Data set [11] deals with Rattus norvegicus. In words: Decrease in peripheral blood lymphocyte counts in femoral artery cannulated Lewis rat at 3 mg/kg, po after 32 hrs. It is filed as functional. A digest of the protocol:
as §2

The nature of data set [12]: Plasma concentration in femoral artery cannulated Lewis rat at 3 mg/kg, po after 4 hrs. Also on record: dose 3 mg/kg, route oral. In kind it is ADME, organism-based. The essentials:
as §4

The subject of data set [13] is Rattus norvegicus. Nature of the data set: Decrease in peripheral blood lymphocyte counts in femoral artery cannulated Lewis rat at 3 mg/kg, po after 16 hrs. In kind it is functional. A digest of the protocol: as §2
Data set [14] in a line: Plasma concentration in femoral artery cannulated Lewis rat at 3 mg/kg, po after 1 hr. In kind it is ADME, organism-based. The arrangement: dose 3 mg/kg, route oral. A digest of the protocol: as §4
A short description of data set [15]: Plasma concentration in femoral artery cannulated Lewis rat at 3 mg/kg, po after 6 hrs. It is filed as ADME, organism-based. The arrangement: dose 3 mg/kg, route oral. The essentials:
as §4

Data set [16] is described as follows: Bioavailability in rat at 2 mg/kg, po and 1 mg/kg, iv. It is filed as ADME, organism-based. The conditions noted are these: in vivo. The essentials:
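Rat PK at 2.0 mpk po and 1.0 mpk iv. Plasma compound levels measured.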

Data set [17] concerns Rattus norvegicus. Nature of the data set: Decrease in peripheral blood lymphocyte counts in femoral artery cannulated Lewis rat at 3 mg/kg, po after 4 hrs. In kind it is functional. A digest of the protocol:
as §2

A short description of data set [18]: Plasma concentration in Lewis rat at 10 mg/kg, po after 24 hrs. It is filed as ADME, organism-based. Also on record: dose 10 mg/kg, route oral. A digest of the protocol:
as §3

Data set [19] has as its target Sphingosine 1-phosphate receptor 3 (Homo sapiens, UniProt Q99500). Nature of the data set: Displacement of [33P]sphingosine 1 phosphate from human S1P3 receptor expressed in CHO cells. In kind it is cell-based.
Data set [20] deals with T1, Sphingosine 1-phosphate receptor 4 (Homo sapiens, UniProt O95977).
T1 sequence (O95977 whole entry): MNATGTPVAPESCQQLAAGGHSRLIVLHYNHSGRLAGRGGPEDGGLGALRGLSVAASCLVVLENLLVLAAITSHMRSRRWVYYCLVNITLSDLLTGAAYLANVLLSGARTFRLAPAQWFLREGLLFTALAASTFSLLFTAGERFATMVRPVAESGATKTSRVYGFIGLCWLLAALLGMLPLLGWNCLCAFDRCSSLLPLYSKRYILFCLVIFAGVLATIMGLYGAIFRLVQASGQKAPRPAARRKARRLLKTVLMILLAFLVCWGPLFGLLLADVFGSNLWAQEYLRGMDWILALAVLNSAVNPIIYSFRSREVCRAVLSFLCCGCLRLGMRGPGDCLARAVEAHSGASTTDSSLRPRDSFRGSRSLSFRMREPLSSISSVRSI
In words: Displacement of [33P]sphingosine 1 phosphate from human S1P4 receptor expressed in CHO cells. In kind it is cell-based. The essentials: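 Competition binding with [33P]-labeled S1P on membranes of CHO cells stably expressing each human S1P receptor. Values are the mean of n = 3 determinations.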

The nature of data set [21]: Plasma concentration in femoral artery cannulated Lewis rat at 3 mg/kg, po after 8 hrs. It is filed as ADME, organism-based. The arrangement: dose 3 mg/kg, route oral. The essentials: as §4

pIC50: −log10 of the molar value.

Sphingosine 1-phosphate receptor 3, sequence (Q99500 whole entry): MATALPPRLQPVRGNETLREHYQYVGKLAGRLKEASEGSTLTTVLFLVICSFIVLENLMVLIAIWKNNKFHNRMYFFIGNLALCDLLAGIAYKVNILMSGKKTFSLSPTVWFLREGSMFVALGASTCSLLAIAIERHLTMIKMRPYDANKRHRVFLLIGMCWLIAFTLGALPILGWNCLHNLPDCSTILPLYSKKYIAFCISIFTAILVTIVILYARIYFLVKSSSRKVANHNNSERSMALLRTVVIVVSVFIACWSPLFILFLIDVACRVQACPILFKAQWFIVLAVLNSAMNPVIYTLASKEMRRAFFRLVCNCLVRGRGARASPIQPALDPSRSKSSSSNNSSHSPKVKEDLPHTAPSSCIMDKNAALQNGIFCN
Sphingosine 1-phosphate receptor 2, sequence (O95136 whole entry): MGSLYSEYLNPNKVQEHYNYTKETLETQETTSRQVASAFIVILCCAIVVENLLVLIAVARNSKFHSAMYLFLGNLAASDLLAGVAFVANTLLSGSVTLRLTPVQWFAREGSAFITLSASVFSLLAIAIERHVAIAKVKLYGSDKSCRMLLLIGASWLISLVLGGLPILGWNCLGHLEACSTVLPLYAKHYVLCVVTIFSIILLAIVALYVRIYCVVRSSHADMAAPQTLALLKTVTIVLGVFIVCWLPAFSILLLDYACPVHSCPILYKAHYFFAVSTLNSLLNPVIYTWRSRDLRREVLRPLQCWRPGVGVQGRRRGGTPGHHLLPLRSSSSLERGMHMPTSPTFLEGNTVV

`O=C(O)C1CN(Cc2ccc(OCc3cc(-c4ccccc4)c(C(F)(F)F)s3)cc2)C1`: the clearance in data set [1] amounted to 2.2 mL/min/kg. Moreover, the pIC50 in data set [2] was below 5.00. Further, the Activity in data set [3] was determined as 7000 µL⁻¹; in [4], 1570 µL⁻¹; in data set [5], 2230 µL⁻¹; in data set [11] it was 1800 µL⁻¹; in data set [13], 1600 µL⁻¹; in [17] it was 1130 µL⁻¹. Further, the concentration at 56 h in [6] stood at 10 nM. Besides, the concentration at 24 h in data set [7] was found to be 120 nM; in [18] it was 370 nM. In addition, the Vd in data set [8] came out at 10 L/kg. The concentration in data set [9] peaked (Cmax) at 1800 nM. Further, the concentration at 72 h in data set [10] turned out to be 8 nM. For the same compound, the concentration at 4 h in data set [12] was 320 nM. The same compound came in with a concentration at 1 h in [14] of 270 nM. In [15], this compound registered a concentration at 6 h of 380 nM. Besides, in data set [16], the bioavailability amounted to 79%. The 50% inhibitory concentration (IC50) in data set [19] was 0.53 µM (antagonist); in data set [20] it was 1.6 µM (antagonist). In [21], this compound registered a concentration at 8 h of 310 nM.

As a reminder, the pIC50 is the negative decadic logarithm of the IC50, by convention in mol/L. A word on the Cmax: it is the peak of the concentration-time curve. What is called bioavailability is the share of a dose that reaches the circulation, judged against a reference dose that is usually intravenous. For orientation: IC50 means the concentration that gives 50% inhibition.

These data come from ChEMBL document CHEMBL1149292, “A rational utilization of high-throughput screening affords selective, orally bioavailable 1-benzyl-3-carboxyazetidine sphingosine-1-phosphate-1 receptor agonists” (J Med Chem, 2004).
